Compound activity (PubChem)
ADAM17 inh = inhibits human ADAM17. P78536. recombinant ADAM17, EDANS/DABCYL FRET peptide cleavage. inhibition, % at 6.95 µM. 370,000 tested, 0.83% active. AID 720648;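 active means inhibition above the mean of compounds lying between control limits plus 3 SD, set per campaign, cut at about 8.5% in these data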;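 further: 0% = DMSO-only wells as the low control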
ADAM10 inh = inhibits human ADAM10. O14672. inhibition, % at 7 µM. recombinant ADAM10, EDANS/DABCYL FRET peptide cleavage, 3 h. AID 720582. 370,000 tested, 0.62% active;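 active means inhibition above a per-campaign cutoff equal to the mean of compounds falling between control-based bounds plus 3 SD, cut at about 20% in these data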;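 further: 0% = DMSO wells while the 100% control is not disclosed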
Target sequence (O14672 214-748 limits assumed): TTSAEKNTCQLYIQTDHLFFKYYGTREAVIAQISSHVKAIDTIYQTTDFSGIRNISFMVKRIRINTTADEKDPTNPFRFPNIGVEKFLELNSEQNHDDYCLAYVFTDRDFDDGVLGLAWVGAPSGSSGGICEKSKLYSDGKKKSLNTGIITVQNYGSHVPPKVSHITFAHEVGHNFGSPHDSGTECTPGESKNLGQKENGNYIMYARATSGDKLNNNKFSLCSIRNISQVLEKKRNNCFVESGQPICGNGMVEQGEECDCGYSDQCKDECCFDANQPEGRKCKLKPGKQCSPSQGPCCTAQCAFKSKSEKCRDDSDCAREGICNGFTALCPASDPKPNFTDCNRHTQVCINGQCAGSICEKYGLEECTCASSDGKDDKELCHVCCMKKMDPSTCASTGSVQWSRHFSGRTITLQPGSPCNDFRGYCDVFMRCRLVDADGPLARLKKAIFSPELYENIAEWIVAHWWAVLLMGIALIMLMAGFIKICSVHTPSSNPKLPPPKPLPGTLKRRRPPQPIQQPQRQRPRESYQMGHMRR
MT1-MMP act inh = MT1-MMP (human) activation inhibition. HT1080 RFP-PRO-GFP cells, GFP/RFP ratio fluorescence, overnight; percent of plate control window, DMSO zero. GFP/RFP ratio change, % at 20 µM. 360,000 tested, 0.061% active. AID 651647;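 active means GFP/RFP ratio change of at least 30% with cell ATP level not reduced by more than half and red fluorescence within 50% of control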
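Test system: HT1080 cells expressing an RFP-PRO-GFP fluorescent reporter construct / Compound dosing: single-point 20 µM compound, 1% DMSO / Schedule: cells overnight before dosing, compound overnight, 37 °C, 5% CO2 / Evaluation: GFP/RFP fluorescence ratio / Control set: DMSO and RFP-L50D-GFP cell wells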
Tn7 DDE FP = DD(E)-Tn7 binding inhibition, primary FP screen. FP displacement of FITC-Tn7 peptide from fibrin DD(E); 0% = median of compound wells per plate. P02675. AID 720508. inhibition, % at 8.3 µM. 370,000 tested, 0.13% active;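 active means inhibition above the mean of compounds falling within the control limits plus 3 SD of them, cut at about 14% in these data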;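 further: 0% = plate median of compound wells and 100% = 10 µM Aha-Tn7 peptide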
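assay system = human clot-derived fibrin DD(E) complex | quantity = Fibrin-DD(E) at 2 µM final | timing = 10 min preincubation, 3 h with tracer, room temperature | signal = fluorescence polarization | measure = percent inhibition | benchmarks = high control wells with 10 µM unlabelled Aha-Tn7 peptide (full inhibition) | replicates = singlicate testing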
Tn6 DDE FP = inhibitors of Tn6 peptide binding to human fibrin DD(E) | 370,000 tested, 0.21% active | Fibrin DD(E) TRITC-Tn6 fluorescence polarization displacement | inhibition, % at 8.3 µM;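 active means inhibition above a per-campaign cutoff: mean of compounds within control limits plus 3 SD, cut at about 15% in these data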;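 further: 0% = median of all compound wells on the plate and 100% = blocking peptide control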
ADAM10 ctr = inhibits human ADAM10 in ADAM17 exosite counter-screen | shares compounds with ADAM17 inh | recombinant ADAM10, EDANS/DABCYL FRET peptide cleavage, 3 h | inhibition, % at 6.95 µM | 2,900 tested, 47% active | AID 743256;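 active means mean inhibition over the triplicate runs exceeds the activity threshold set in the earlier primary screen, cut at about 20% in these data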;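 further: 0% = DMSO wells and 100% = marimastat wells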
ADAM17 confirm = confirmation of inhibitors of human ADAM17; inhibition, % at 6.95 µM; shares compounds with ADAM17 inh; AID 743257; 2,900 tested, 65% active; recombinant ADAM17, EDANS/DABCYL QFRET peptide cleavage;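 active means mean inhibition across replicates above the hit cutoff set in the primary screen, cut at about 8.5% in these data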;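 further: 0% = DMSO wells and 100% = marimastat wells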
* marks the source's active call; other numbers are inactive results; . = no result shown. An excerpt weighted towards active compounds, which were near 1.6% of everything screened.

SMILES	ADAM17 inh	ADAM10 inh	MT1-MMP act inh	Tn7 DDE FP	Tn6 DDE FP	ADAM10 ctr	ADAM17 confirm
CCc1c(C(=O)C(C)O)c2n3c1CCC[C@@H]3CC2 (some centres not stated)	-6	-11	.	-1	4	.	.
Cn1c(SCC2CCC2)nnc1-c1ccco1	1	-1	.	0	2	.	.
O=S(=O)(c1ccc(F)cc1)N(CCO)CC(O)Cn1c2ccccc2c2ccccc21 (configuration not stated)	9.0*	15	-6	-4	4	7	6
COCc1cc(N2CCNC[C@H]2C)ccc1N1CCN(Cc2ccccc2)[C@H](C)C1	-3	-11	.	0	5	.	.
O=C(c1ccccc1)c1ccc(OCC(O)CNCc2ccc(F)cc2)cc1 (configuration not stated)	10*	4	3	7	5	3	3
COc1cc(CNn2c(C)n[nH]c2=S)cc(Cl)c1OCc1ccc(F)cc1	4	8	9	-1	3	.	.
Nc1ccc(N=Nc2ccccc2)c2cccnc12	9.5*	16	8	1	-5	25*	14*
C=CCn1c(COc2ccc(C)cc2)nnc1SCC(=O)c1ccc(-c2ccccc2)cc1	0	8	.	0	-3	.	.
CCS(=O)(=O)NCc1ccc2c(c1)cc(C)n2C	-6	-31	6	1	7	.	.
CN(CCO)c1ccc2c(c1)Oc1ccccc1CN(Cc1cn(Cc3ccc(F)cc3)nn1)S2(=O)=O	-3	5	.	6	-10	.	.
CCN(C(=O)C1=COCCO1)c1nc2c(C)cccc2s1	9.3*	5	-1	-8	10	-2	3
Cc1cccc(C(C#N)c2nc3ccccc3nc2C(F)(F)F)c1 (configuration not stated)	8.7*	18	2	5	-5	10	4
Cc1ccc(-c2nc(SCC(=O)Nc3cc(S(=O)(=O)N4CCCCC4)ccc3Cl)n[nH]2)cc1	14*	19	-9	-6	0	32*	14*
CN(c1ccc(OCC(=O)OCC(=O)c2c(N)n(C)c(=O)n(C)c2=O)cc1)S(=O)(=O)c1ccc2ccccc2c1	9.3*	18	8	-4	10	23*	10*
Cc1[nH]c2ccccc2c1/C=C/c1cc[n+](C)cc1	9.4*	3	-240	-56	-9	5	4
CCOc1ccc(NC(=O)CN2CCN(c3ccc(F)cc3)CC2)cc1S(=O)(=O)N1CCCC1	11*	-1	4	-12	-13	2	5
CC(CCc1ccccc1)NC(=O)COC(=O)c1cc(NS(=O)(=O)c2ccc(Cl)c([N+](=O)[O-])c2)ccc1O (configuration not stated)	8.7*	17	0	-9	-3	31*	19*
CCCC1CCC2(CC1)CCC2OC(=S)Nc1ccc(N(C)C)cc1 (configuration not stated)	-2	1	.	2	-2	.	.
CC(C)(C)CCNc1nc(-c2ccccn2)nnc1-c1ccccc1	-3	-3	.	7	-4	.	.
Cc1ccc(C(=O)OCC(=O)Nc2cc(C(C)(C)C)no2)c(C)c1	12*	10	0	-3	-6	33*	17*
COc1ccccc1-n1c(-c2cc(-c3ccc(F)cc3)n[nH]2)n[nH]c1=S	4	7	0	-3	3	.	.
CNS(=O)(=O)c1cccc(C(=O)OCC(=O)NC(C)CCc2ccccc2)c1 (configuration not stated)	3	-1	0	-3	3	.	.
COC(=O)C1(F)C(=O)NC(=O)NC1OC (configuration not stated)	3	8	.	1	-7	.	.
CCCCNS(=O)(=O)c1ccc2nc(SCC(=O)Nc3ccccc3Cl)[nH]c2c1	9.9*	20	-4	-2	-4	26*	12*
COc1ccc(C(=O)N(Cc2sccc2C)C2CCS(=O)(=O)C2)cc1 (configuration not stated)	9.1*	0	-4	-5	-1	-4	1
SMILES	ADAM17 inh	ADAM10 inh	MT1-MMP act inh	Tn7 DDE FP	Tn6 DDE FP	ADAM10 ctr	ADAM17 confirm
O=S(=O)(c1cccs1)N1CCC(CO)(Cc2ccc(Cl)cc2)CC1	12*	17	1	7	0	1	8
C=C(C)COc1ccc(-c2n[nH]c(C)c2-c2ccc(Br)cc2)c(O)c1	11*	18	-15	1	-4	22*	12*
Cc1cc(C)c(S(=O)(=O)N2CCCOC2CNC(=O)C(=O)NCCc2c[nH]c3ccccc23)c(C)c1 (configuration not stated)	8.6*	16	-2	5	1	20*	12*
CCN(CC)S(=O)(=O)c1ccc(Cl)c(NC(=S)NC(=O)C2CCCC2)c1	5	10	0	0	0	.	.
Oc1cccc2ccc(Nc3ccccn3)nc12	50*	60*	-46	3	-2	32*	47*
CCCSc1nnc(-c2ccco2)n1C	2	-2	.	-2	1	.	.
Cc1nc(C)c(-c2nnc(-c3ccc(C(C)(C)C)cc3)o2)cc1C(=O)NN	10*	13	-11	-1	2	2	5
Cc1cc(C)cc(NC(=O)C(=O)NCCc2c[nH]c3ccccc23)c1	11*	27*	3	-5	-1	21*	11*
O=C(NCC1CC1(Cl)Cl)Nc1ccc(Cl)c(Cl)c1 (configuration not stated)	9.5*	14	-2	7	5	32*	15*
COC(=O)[C@]12C[C@H](CC(=O)N3CCCC3)C(=O)N(CCC3=CCCCC3)C1=C[C@H](COCc1ccccc1)O[C@@H]2C	-2	1	.	3	2	.	.
COc1ccc(-c2cc(-c3n[nH]c(=S)n3-c3cccc4ccccc34)[nH]n2)cc1	8.7*	19	-6	3	1	18	8
Cc1ccc(S(=O)(=O)N2CCCCC2)cc1NC(=O)Cc1c[nH]c2ccccc12	8.8*	4	-2	-4	-1	-2	1
